# Source: PubChem BioAssay
# M4 PAM: positive allosteric modulators of human muscarinic M4 receptor. P08173. CHO-K1 hM4/Gqi5, Fluo-8 calcium fluorescence, ACh EC20; 0% = ACh EC20, 100% = maximal ACh. activation, % at 3 µM. hit rate 0.4% among 360,000. AID 624126;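 active means activation above its plate's cutoff, the mean activation of sample wells plus 3 SD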
# Target sequence (P08173 whole entry, looked up): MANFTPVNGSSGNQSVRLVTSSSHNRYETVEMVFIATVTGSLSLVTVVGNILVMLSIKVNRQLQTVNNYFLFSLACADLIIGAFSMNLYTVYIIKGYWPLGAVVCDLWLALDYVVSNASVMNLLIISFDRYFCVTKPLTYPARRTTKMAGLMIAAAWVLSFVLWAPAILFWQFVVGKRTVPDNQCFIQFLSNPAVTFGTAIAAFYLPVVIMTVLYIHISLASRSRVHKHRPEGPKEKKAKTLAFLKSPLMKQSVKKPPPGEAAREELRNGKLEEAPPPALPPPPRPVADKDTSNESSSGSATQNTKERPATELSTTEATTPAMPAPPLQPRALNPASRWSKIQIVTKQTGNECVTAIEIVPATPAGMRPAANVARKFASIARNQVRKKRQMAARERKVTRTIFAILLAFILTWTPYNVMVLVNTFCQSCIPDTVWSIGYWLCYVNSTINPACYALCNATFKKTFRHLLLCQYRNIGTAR
# CHRM5 antagonist: CHRM5 antagonism in calcium assay; P08912; CHO-hM5 cells, Fluo-8 calcium fluorescence, ACh EC80; inhibition, % at 3 µM; hit rate 0.59% among 360,000; AID 624040;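 active means inhibition above a per-plate cutoff, the mean of that plate's test compounds plus 3 SD, cut at about 27% in these data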;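 further: 0% = acetylcholine EC80 with DMSO and 100% = DMSO without agonist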
# CHRM4 antagonist: antagonists of human muscarinic M4 receptor (CHRM4); inhibition, % at 3 µM; CHO-hM4 cells, ACh EC80, Fluo-8 calcium fluorescence; hit rate 0.73% among 360,000;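 active means inhibition above its plate's cutoff, the mean inhibition of sample wells plus 3 SD, cut at about 27% in these data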;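 further: 0% = acetylcholine EC80 with DMSO and 100% = DMSO without agonist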
# M5 PAM: CHRM5 positive allosteric modulation; AID 624038; activation, % at 3 µM; CHO-K1 hM5, Fluo-8 calcium, ACh EC20 PAM; 0% = ACh EC20, 100% = ACh EC100; hit rate 0.3% among 360,000;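 active means activation above the run cutoff, the mean activation of all test compounds plus 3 SD, cut at about 18% in these data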
#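 System: CHO-K1 hM5 cells. Reagent: acetylcholine, EC20 level. Compound dosing: single dose, 3 µM nominal final test concentration. Timing: Post-acetylcholine fluorescence recording 140 s. Detection: Fluo-8 calcium fluorescence. Read-out: % activation, ACh-normalized. Benchmarks: ACh EC20 and EC100 wells. Repeats: singlicate, one well per test compound.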
# CHRM5 agonist: agonists of human muscarinic M5 receptor (CHRM5); CHO-K1 hM5 cells, Fluo-8 calcium fluorescence; 0% DMSO wells, 100% maximal acetylcholine response; hit rate 0.19% among 360,000; AID 624037; activation, % at 3 µM; P08912;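 active means activation above the run's mean over test compounds plus 3 SD, cut at about 23% in these data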;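 further: signal is peak over basal fluorescence ratio across the kinetic read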
# M4 ag: agonists of human muscarinic M4 receptor (CHRM4); P08173; CHO-K1 hM4/Gqi5, Fluo-8 calcium fluorescence; vehicle 0%, full acetylcholine response 100%; activation, % at 3 µM; hit rate 0.14% among 360,000;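 active means activation above the run mean over all test wells plus 3 SD, cut at about 32% in these data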;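 further: peak over basal fluorescence ratio per well then scaled between controls; 0% = DMSO wells and 100% = acetylcholine at EC100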
# * marks the source's active call; other numbers are inactive results. This is a sample that favours compounds with a hit; in the whole collection about 1.8% have one here.
SMILES,M4 PAM,CHRM5 antagonist,CHRM4 antagonist,M5 PAM,CHRM5 agonist,M4 ag
CCc1nnc(NC(=O)CSc2nncc(=O)n2N)s1,5.7,-21.3,-6.4,24.3*,-0.3,0.9
O=S(=O)(Cc1ccccc1)N1CCN(C/C=C/c2ccccc2)CC1,-6.2,4.8,9.3,-2.6,-4.7,0.6
COc1ccccc1-c1noc(CCC(=O)Nc2cccnc2)n1,-3.5,5.7,-1.0,-1.8,2.6,2.7
C[N+]1(C)CCC(=C2c3ccccc3CC(=O)c3sccc32)CC1,-28.7,77.3*,80.5*,-17.4,-7.5,0.3
CCN(CC)S(=O)(=O)c1ccc(C(=O)N2CCN(C(=O)c3ccco3)CC2)cc1,0.8,13.6,6.3,-3.2,-0.4,0.5
Cc1nc(NC(=O)c2ccc(Br)o2)ccc1Br,15.8*,2.0,-4.5,5.5,-0.4,0.2
COc1ccc(-c2csc(N(CCCN(C)C)C(=O)c3ccc(C)cc3)n2)cc1,48.9*,-7.4,49.0*,7.5,-7.1,22.8
CCOc1ccc(S(=O)(=O)N2CCC(C(=O)N3CCOCC3)CC2)cc1C,-2.8,12.0,-4.2,-0.8,-2.0,1.5
CCn1c(C)c(C(C)=O)c(N2CCN(c3ccccc3)CC2)nc1=S,-8.3,-5.5,1.9,-5.3,-7.7,0.5
Cc1noc(NS(=O)(=O)c2ccc(NC(=O)/C=C/c3ccc(Br)cc3)cc2)c1C,15.6*,-22.5,-6.2,15.8,2.4,-0.4
Cc1cccc(CS(=O)(=O)c2nnc([C@H](Cc3ccccc3)NC(=O)OC(C)(C)C)o2)c1,-16.2,8.4,66.8*,1.3,2.6,6.5
O=c1cccc2n1Cc1cc3ccccc3nc1-2,25.9*,10.8,2.5,0.1,3.9,3.1
CCc1ccc(NC(=O)NCCCN2CCCC2=O)cc1,-2.6,15.1,0.9,-1.0,-4.3,0.4
COc1ccc(CCN2C(=O)CC(Sc3ncccc3C(=O)O)C2=O)cc1OC (centres undefined),32.5*,-8.1,-13.9,25.8*,-1.6,0.0
COc1ccc(/C=C2\SC(=S)N(C(Cc3ccccc3)C(=O)O)C2=O)cc1 (centres undefined),-4.2,10.8,11.6,-4.1,-1.2,-0.5
CCOC(=O)C1=CC[C@@H](c2ccccc2)N(S(=O)(=O)c2ccc(C)cc2)[C@H]1C#N,-5.8,2.7,31.5*,4.2,2.3,6.6
Cc1cc(N2CCCC2=O)cc(C)c1S(=O)(=O)NCCOc1ccc(C(C)(C)C)cc1,-16.6,33.4*,28.0*,-25.8,2.4,12.2
Nc1ccc(OCc2ccccc2)cc1,-0.5,6.1,-5.0,-4.3,1.3,0.1
COCCN(C(=O)COC(=O)c1nc(Cl)ccc1Cl)c1c(N)n(Cc2ccccc2)c(=O)[nH]c1=O,-5.7,1.8,26.9*,-0.6,1.1,-0.1
Cc1cc(CN(C)C(=O)c2cc(COc3ccc4ncccc4c3)on2)on1,-24.0,13.7,18.5,-21.0,7.9,12.1
COCCN1CCC(CNCc2c(C(=O)N3CCCCC3)nc3c(C)cccn23)C1 (centres undefined),-0.3,-2.9,-5.2,23.0*,6.3,1.0
COc1ccc(NS(=O)(=O)c2c(C)cc(C)cc2C)cc1,-4.6,5.4,0.6,25.6*,-11.0,-0.7
Cc1cccn2c(CNCC3OCCc4ccccc43)c(C(=O)N3CCCCC3)nc12 (centres undefined),-10.4,6.7,7.3,-8.9,3.8,6.7
O=C(Nc1nnc([C@@H]2C[C@H](O)[C@@H](CO)O2)s1)c1cccc(C(F)(F)F)c1,-1.7,-2.2,2.2,1.0,1.2,0.4
CC(=O)c1cc2c(cc1NC(=O)C1CCC1)OCO2,23.6*,-9.6,-0.8,14.3,-3.6,2.4
O=C1/C(=C\c2ccc(O)c(O)c2)SC(=S)N1Cc1ccccc1,-9.6,22.0,23.3,-8.8,15.1,20.4
O=C(NCC[C@@H]1CC[C@@H](NS(=O)(=O)c2ccccc2)[C@@H](CO)O1)c1cc(Cl)cc(Cl)c1,3.5,8.0,-11.3,-1.7,1.2,2.4
CCCCNC(=O)c1cc(-c2ccccc2)sc1N,17.8,-15.1,-7.9,21.0*,7.3,1.8
